Measurements taken from ChEMBL document CHEMBL4261600 (Eur J Med Chem, 2018).
Activity calls are given as the source filed them.

What was measured:
[1] = tested on: Phosphatidylinositol 4,5-bisphosphate 3-kinase catalytic subunit alpha isoform (Homo sapiens), P42336 [H1047Y]; test: Binding affinity to human partial length PIK3CA H1047Y mutant (R108 to N1068 residues) expressed in mammalian expression system assessed as remaining unbound target protein level at 1000 nM by Kinomescan method relative to control
Summary of the method: (§1)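 KINOMEscan competition-binding profiling across the panel of 468 kinases and mutants, with inhibitor tested at 1 μM. Binding is expressed as percent of control, with DMSO as the reference control.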

[2] = biological target: Serine/threonine-protein kinase STK11 (Homo sapiens) (UniProt Q15831); test: Binding affinity to wild-type human full length LKB1 (M1 to Q433 residues) expressed in bacterial expression system assessed as remaining unbound target protein level at 1000 nM by Kinomescan method relative to control
Sequence of Serine/threonine-protein kinase STK11 (Homo sapiens) (Q15831 whole entry, the tested form may be a part): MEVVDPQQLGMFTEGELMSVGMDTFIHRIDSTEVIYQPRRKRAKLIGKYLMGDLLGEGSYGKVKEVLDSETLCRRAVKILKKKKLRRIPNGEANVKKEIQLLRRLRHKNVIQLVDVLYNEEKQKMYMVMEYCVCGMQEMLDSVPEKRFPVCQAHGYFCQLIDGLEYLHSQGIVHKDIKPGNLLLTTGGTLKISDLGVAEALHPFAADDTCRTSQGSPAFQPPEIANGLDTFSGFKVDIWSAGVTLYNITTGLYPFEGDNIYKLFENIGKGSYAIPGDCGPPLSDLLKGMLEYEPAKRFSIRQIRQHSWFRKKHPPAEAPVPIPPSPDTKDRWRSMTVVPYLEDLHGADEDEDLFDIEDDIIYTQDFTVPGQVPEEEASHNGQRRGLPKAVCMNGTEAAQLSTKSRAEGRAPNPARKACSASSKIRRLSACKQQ
Summary of the method: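 Single-point competition binding screen across a panel of 468 kinases and mutants, with the inhibitor at 1 μM. Binding is read out as percent of a DMSO control, and targets below 1 percent control were classed as strong binders.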

[3] = biological target: Cyclin-dependent kinase 9 (Homo sapiens, UniProt P50750); test: Inhibition of CDK9 in human HL60 cells assessed as decrease in RNA polymerase 2 phosphorylation at Ser 2 residues in CTD domain after 2 hrs by immunoblotting analysis; format: cell-based
Sequence of Cyclin-dependent kinase 9 (P50750 whole entry, the tested form may be a part): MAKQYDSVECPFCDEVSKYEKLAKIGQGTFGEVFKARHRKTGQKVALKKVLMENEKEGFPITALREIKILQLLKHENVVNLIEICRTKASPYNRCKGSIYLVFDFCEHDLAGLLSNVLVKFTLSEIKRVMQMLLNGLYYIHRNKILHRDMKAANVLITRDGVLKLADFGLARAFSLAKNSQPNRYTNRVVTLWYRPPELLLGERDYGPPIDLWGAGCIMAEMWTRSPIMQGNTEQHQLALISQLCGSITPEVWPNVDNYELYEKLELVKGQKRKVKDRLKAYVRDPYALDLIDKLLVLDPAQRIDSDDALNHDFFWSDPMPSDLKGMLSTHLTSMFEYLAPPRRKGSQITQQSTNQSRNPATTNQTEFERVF

HL-60 = test: Induction of apoptosis in human HL60 cells assessed as decrease in c-MYC level after 2 hrs by immunoblotting analysis; format: functional, cell-based
GISTT1 = test: Antiproliferative activity against human GISTT1 cells after 72 hrs by Celltiter-Glo assay; format: functional; settings: GISTT1, 72 h
Summary of the method: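 Cells seeded at 3000/well in 96-well plates, exposed to serially diluted compound for 72 h at 37 °C, 5% CO2. Viability read by CellTiter-Glo luminescence and normalized to DMSO control. GI50 derived from curve fit, mean of three independent measurements. Culture media: DMEM/10% FBS for adherent lines; IMDM for MV4-11 and MEC-1/2; RPMI 1640 for suspension lines and CHL.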

[4] = biological target: Cyclin-dependent kinase 17 (Homo sapiens) (UniProt Q00537); test: Binding affinity to wild-type human full length PCTK2 (M1 to F523 residues) expressed in bacterial expression system assessed as remaining unbound target protein level at 1000 nM by Kinomescan method relative to control
Summary of the method: (§2)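 KINOMEscan competition binding profile across a panel of 468 kinases and mutants, with the inhibitor tested at a single concentration of 1 μM. Binding is reported as percent of control, meaning signal relative to a DMSO control.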

[5] = biological target: Ribosomal protein S6 kinase alpha-4 (Homo sapiens) (UniProt O75676); test: Binding affinity to wild-type human partial length C-terminal RPS6KA4 kinase domain 2 (M375 to T705 residues) expressed in mammalian expression system assessed as remaining unbound target protein level at 1000 nM by Kinomescan method relative to control
Summary of the method: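 Profiled in a KINOMEscan binding panel with the inhibitor at a single concentration of 1 μM. Binding to each kinase was read out as percent of control, relative to a DMSO control. Strong binders were defined as those with a percent control value below 1.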

[6] = biological target: Epidermal growth factor receptor (Homo sapiens) (UniProt P00533); test: Binding affinity to human partial length EGFR E746-A750del mutant expressed in bacterial expression system assessed as remaining unbound target protein level at 1000 nM by Kinomescan method relative to control; summary of the method: as §1
[7] = biological target: Cyclin-dependent kinase-like 5 (Homo sapiens) (UniProt O76039); test: Binding affinity to wild-type human partial length CDKL5 (M1 to S337 residues) expressed in mammalian expression system assessed as remaining unbound target protein level at 1000 nM by Kinomescan method relative to control; summary of the method: as §2
Sequence of Cyclin-dependent kinase-like 5 (Homo sapiens) (O76039 whole entry, the tested form may be a part): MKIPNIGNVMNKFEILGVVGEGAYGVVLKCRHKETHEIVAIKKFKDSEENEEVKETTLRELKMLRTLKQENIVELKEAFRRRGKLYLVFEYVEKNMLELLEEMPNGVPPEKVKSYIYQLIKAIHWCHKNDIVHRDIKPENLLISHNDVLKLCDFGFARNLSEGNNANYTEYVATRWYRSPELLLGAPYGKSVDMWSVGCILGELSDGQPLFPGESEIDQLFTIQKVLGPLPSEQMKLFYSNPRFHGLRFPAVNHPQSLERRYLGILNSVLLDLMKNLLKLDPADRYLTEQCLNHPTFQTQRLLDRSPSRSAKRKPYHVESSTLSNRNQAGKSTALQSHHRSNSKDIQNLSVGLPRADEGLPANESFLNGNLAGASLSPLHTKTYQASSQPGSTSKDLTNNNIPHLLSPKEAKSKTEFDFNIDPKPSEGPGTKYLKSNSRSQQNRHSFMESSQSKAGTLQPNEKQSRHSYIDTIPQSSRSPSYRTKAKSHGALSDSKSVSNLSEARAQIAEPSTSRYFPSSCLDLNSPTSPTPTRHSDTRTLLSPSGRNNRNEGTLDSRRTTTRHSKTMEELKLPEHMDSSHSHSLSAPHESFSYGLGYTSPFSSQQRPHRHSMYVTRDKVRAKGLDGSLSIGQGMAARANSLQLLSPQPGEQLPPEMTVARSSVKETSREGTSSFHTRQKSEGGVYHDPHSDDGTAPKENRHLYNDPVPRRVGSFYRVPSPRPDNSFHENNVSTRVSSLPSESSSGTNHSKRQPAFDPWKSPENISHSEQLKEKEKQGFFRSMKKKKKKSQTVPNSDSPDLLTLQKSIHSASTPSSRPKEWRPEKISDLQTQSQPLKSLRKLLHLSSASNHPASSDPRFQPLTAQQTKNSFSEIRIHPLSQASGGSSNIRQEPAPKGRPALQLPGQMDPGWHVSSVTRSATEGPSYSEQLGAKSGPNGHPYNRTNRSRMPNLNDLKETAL

[8] = biological target: Vascular endothelial growth factor receptor 2 (Homo sapiens, UniProt P35968); test: Binding affinity to wild-type human partial length VEGFR2 (R787 to P1253 residues) expressed in mammalian expression system assessed as remaining unbound target protein level at 1000 nM by Kinomescan method relative to control; settings: read-out: Activity
Sequence of Vascular endothelial growth factor receptor 2 (P35968 whole entry, the tested form may be a part): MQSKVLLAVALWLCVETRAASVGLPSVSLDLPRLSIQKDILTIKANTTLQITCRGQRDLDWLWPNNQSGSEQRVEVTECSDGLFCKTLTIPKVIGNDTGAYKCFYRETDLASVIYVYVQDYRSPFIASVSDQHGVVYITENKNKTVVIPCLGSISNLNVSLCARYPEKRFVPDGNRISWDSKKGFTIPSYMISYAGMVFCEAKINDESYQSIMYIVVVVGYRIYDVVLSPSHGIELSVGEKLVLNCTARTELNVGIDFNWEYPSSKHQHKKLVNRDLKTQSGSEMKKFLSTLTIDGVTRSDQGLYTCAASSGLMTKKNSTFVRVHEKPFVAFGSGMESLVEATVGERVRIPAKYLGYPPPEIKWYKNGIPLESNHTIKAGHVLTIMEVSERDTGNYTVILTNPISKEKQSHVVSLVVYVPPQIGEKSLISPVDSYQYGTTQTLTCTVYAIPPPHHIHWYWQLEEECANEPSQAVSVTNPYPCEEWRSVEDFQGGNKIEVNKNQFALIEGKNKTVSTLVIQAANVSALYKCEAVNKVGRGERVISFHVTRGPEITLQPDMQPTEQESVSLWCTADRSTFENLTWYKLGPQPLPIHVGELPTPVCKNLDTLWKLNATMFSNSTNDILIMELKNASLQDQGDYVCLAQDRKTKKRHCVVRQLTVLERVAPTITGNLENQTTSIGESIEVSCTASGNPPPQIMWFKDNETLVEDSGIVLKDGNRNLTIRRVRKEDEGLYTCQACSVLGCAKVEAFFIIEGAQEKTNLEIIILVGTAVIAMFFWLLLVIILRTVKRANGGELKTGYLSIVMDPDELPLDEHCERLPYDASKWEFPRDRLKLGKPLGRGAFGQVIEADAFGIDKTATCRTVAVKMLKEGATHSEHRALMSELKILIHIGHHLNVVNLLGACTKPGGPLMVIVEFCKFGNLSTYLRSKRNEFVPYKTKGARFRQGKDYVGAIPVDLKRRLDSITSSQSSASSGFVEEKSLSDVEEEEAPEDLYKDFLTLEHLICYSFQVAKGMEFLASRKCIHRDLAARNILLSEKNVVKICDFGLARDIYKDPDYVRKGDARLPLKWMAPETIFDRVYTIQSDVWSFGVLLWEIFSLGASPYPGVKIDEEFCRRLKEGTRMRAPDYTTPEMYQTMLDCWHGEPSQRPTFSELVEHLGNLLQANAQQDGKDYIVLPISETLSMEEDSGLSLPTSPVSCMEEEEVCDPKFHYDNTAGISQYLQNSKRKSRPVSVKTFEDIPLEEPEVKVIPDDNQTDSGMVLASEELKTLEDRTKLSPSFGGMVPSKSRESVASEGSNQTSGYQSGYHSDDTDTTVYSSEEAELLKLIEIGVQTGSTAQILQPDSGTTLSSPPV

MV4-11 = test: Induction of apoptosis in human MV4-11 cells assessed as decrease in XIAP level up to 3 uM after 2 hrs by immunoblotting analysis; format: functional, cell-based
[9] = biological target: Ribosomal protein S6 kinase alpha-3 (Homo sapiens) (UniProt P51812); test: Binding affinity to wild-type human partial length N-terminal RSK2 kinase domain 1 (M1 to D394 residues) expressed in mammalian expression system assessed as remaining unbound target protein level at 1000 nM by Kinomescan method relative to control
[10] = biological target: Serine/threonine-protein kinase ULK2 (Homo sapiens) (UniProt Q8IYT8); test: Binding affinity to wild-type human partial length ULK2 (M1 to S301 residues) expressed in mammalian expression system assessed as remaining unbound target protein level at 1000 nM by Kinomescan method relative to control
[11] = tested on: Phosphatidylinositol 4,5-bisphosphate 3-kinase catalytic subunit alpha isoform (Homo sapiens), P42336 [C420R]; test: Binding affinity to human partial length PIK3CA C420R mutant (R108 to N1068 residues) expressed in mammalian expression system assessed as remaining unbound target protein level at 1000 nM by Kinomescan method relative to control; summary of the method: as §1
[12] = Tmax in Sprague-Dawley rat at 3 mg/kg, iv by LC-MS/MS analysis; format: ADME, organism-based; settings: in vivo
[13] = biological target: Beta-adrenergic receptor kinase 1 (Homo sapiens) (UniProt P25098); test: Binding affinity to wild-type human full length GRK2 (M1 to L689 residues) expressed in mammalian expression system assessed as remaining unbound target protein level at 1000 nM by Kinomescan method relative to control; summary of the method: as §2
Sequence of Beta-adrenergic receptor kinase 1 (Homo sapiens) (P25098 whole entry, the tested form may be a part): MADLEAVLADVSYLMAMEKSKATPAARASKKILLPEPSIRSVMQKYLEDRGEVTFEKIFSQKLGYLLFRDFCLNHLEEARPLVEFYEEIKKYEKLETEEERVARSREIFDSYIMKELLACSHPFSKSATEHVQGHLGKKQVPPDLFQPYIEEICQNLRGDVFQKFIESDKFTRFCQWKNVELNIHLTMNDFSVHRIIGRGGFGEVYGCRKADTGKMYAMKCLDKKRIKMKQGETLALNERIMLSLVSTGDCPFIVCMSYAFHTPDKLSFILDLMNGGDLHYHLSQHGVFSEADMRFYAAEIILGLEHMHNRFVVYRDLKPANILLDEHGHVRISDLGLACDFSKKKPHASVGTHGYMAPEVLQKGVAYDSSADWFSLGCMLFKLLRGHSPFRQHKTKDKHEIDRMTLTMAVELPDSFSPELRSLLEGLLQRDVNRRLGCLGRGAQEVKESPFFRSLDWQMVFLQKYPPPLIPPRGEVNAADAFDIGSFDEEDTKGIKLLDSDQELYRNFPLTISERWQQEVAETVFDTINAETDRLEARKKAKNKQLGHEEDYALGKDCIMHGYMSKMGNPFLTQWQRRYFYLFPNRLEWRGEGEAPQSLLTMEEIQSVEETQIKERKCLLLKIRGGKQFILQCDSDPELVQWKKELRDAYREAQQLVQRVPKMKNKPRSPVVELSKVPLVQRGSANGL

[14] = tested on: Tyrosine-protein kinase ABL1 (Homo sapiens), P00519 [F317L]; test: Binding affinity to human non-phosphorylated ABL1 F317L mutant (S229 to K512 residues) expressed in mammalian expression system assessed as remaining unbound target protein level at 1000 nM by Kinomescan method relative to control; summary of the method: as §1
Sequence of Tyrosine-protein kinase ABL1 (Homo sapiens), P00519 [F317L] (P00519 whole entry F317L, the tested form may be a part): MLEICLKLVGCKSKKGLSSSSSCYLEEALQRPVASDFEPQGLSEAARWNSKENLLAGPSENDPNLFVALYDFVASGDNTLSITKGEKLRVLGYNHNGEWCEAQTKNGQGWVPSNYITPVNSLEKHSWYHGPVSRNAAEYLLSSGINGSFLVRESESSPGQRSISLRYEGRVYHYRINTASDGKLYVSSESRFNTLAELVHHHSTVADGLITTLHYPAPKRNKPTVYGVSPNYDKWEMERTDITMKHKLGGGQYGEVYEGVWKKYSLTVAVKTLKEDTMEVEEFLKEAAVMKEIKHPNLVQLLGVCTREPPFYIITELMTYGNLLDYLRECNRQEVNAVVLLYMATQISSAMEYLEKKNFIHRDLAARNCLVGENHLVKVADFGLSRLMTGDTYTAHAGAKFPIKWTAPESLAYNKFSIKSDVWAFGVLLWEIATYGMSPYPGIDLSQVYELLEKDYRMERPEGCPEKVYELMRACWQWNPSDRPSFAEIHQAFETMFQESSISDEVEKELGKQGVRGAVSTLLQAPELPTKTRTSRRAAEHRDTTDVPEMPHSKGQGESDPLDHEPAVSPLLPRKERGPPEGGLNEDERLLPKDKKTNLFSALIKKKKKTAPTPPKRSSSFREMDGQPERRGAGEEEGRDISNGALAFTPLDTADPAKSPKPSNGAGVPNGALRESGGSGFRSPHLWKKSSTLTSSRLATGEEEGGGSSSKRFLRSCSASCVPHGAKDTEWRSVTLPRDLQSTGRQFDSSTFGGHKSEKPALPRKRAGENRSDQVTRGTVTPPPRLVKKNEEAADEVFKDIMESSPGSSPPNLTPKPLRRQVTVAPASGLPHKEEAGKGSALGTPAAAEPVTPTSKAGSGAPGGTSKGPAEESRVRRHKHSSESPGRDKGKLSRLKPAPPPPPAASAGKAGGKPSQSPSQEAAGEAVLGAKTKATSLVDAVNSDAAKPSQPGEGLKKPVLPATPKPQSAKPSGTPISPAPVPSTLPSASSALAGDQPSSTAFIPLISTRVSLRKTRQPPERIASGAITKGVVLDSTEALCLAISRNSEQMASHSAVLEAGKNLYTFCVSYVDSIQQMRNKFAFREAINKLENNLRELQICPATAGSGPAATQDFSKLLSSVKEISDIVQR

[15] = biological target: Tyrosine-protein kinase Lck (Homo sapiens) (UniProt P06239); test: Binding affinity to wild-type human partial length LCK (R207 to P509 residues) expressed in bacterial expression system assessed as remaining unbound target protein level at 1000 nM by Kinomescan method relative to control
Summary of the method: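 KINOMEscan binding panel of 468 kinases/mutants. Inhibitor was tested at a single concentration of 1 μM. Binding is reported as percent of control, defined relative to a DMSO control.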

[16] = biological target: Ribosomal protein S6 kinase alpha-6 (Homo sapiens) (UniProt Q9UK32); test: Binding affinity to wild-type human partial length C-terminal RSK4 kinase domain 2 (I401 to Y711 residues) expressed in bacterial expression system assessed as remaining unbound target protein level at 1000 nM by Kinomescan method relative to control; summary of the method: as §2
[17] = biological target: Serine/threonine-protein kinase ULK3 (Homo sapiens) (UniProt Q6PHR2); test: Binding affinity to wild-type human partial length ULK3 (M1 to Q290 residues) expressed in mammalian expression system assessed as remaining unbound target protein level at 1000 nM by Kinomescan method relative to control
Homo sapiens = species: Homo sapiens; test: Selectivity ratio of IC50 for recombinant full length His-tagged human CDK7/cyclin H/MNAT1 to IC50 for recombinant full length His-tagged human CDK9/CyclinT1

## COCCN[C@H]1CC[C@H](Nc2cc(-c3csc(NCC4(C#N)CCOCC4)n3)c(Cl)cn2)CC1
[1]
  Activity: 54%
[2]
  Activity: 100%
[3]
  EC50: < 100 nM
  inhibition: Dose-dependent effect
HL-60
  Activity: Dose-dependent effect
GISTT1
  GI50: 2.1 nM
[4]
  Activity: 32%
[5]
  Activity: 65%
[6]
  Activity: 83%
[7]
  Activity: 21%
[8]
  activity at 1 µM: 98%
MV4-11
  Activity: inactive
[9]
  Activity: 100%
[10]
  Activity: 100%
[11]
  Activity: 100%
[12]
  Tmax: 1.2 min
[13]
  Activity: 91%
[14]
  Activity: 100%
[15]
  Activity: 81%
[16]
  Activity: 99%
[17]
  Activity: 100%
Homo sapiens
  Ratio IC50: > 1000
